# Screening data (PubChem BioAssay)
# The list is not random: actives were taken first. Their share in the collection is about 2.6%.
# RAD54 inh = inhibitors of human RAD54 branch migration. hit rate 0.14% among 360,000. inhibition, % at 10.4 µM. Q92698. RAD54 Holliday junction branch migration, FAM/BHQ fluorescence;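 active means mean normalized replicate activity at least 40 and at least half of replicates scoring 40 or more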;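 further: 0% = median of neutral control wells and 100% = median of positive control wells; inhibitors cause a drop in the FAM fluorescence signal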
# rRNA inh HTS = inhibitors of bacterial rRNA selective over humanized ribosomes. hit rate 1.6% among 350,000. E. coli WT GFP vs humanized-ribosome RFP mutants, fluorescence, 24 h; active compounds read low; DMSO median 0, no signal -100. GFP signal change (wild-type ribosome), % (concentration not given with the values). AID 720706;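 active means significant combined selectivity score with lowered wild-type GFP, culture density cut under 30%, mutant RFP and density less affected; inactive means any of these conditions unmet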
# MLL AF4-AF9 inh = inhibitors of human MLL-AF4/AF9 interaction; P42568; AlphaScreen, biotin-AF4 peptide binding to FLAG-AF9; inhibition, % at 10 µM; hit rate 0.47% among 350,000; AID 651704;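 active means every replicate reaching a set inhibition limit, whatever the replicate mean, cut at about 25% in these data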;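 further: 0% = plate neutral control median and 100% = total signal loss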
# RAD52 inh = inhibitors of human RAD52 DNA annealing. P43351. recombinant RAD52 DNA annealing, FRET fluorescence. inhibition, % at 18.7 µM. hit rate 0.46% among 360,000. AID 651710;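 active means every replicate showing at least 50% inhibition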
# E-sel inducer = E-selectin induction on HUVECs; hit rate 0.37% among 260,000; HUVEC E-selectin immunofluorescence imaging; normalized: neutral wells 0, TNF-alpha wells 100; activation, % at 7.58 µM;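 active means mean E-selectin-positive cell signal at least 10% of the positive control, reached in at least 60% of replicates, without over 20% cell loss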
#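 Read-out basis: % PE-positive cells; Test system: HUVEC primary endothelial cells; Technique: immunofluorescence imaging; Dosing: single-point compound dose.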
# INS-1E GSIS act = GLuc luminescence reporter in INS-1E cells, primary screen for activators of glucose-dependent secretion of insulin | INS-1E GLuc reporter insulin secretion, 2-3 h | activation, % at 16.6 µM | hit rate 0.61% among 370,000 | AID 743287;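 active means lowest replicate activation of at least 40%, so every replicate reaches that level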;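 further: 0% = median of neutral control wells and 100% = median of IBMX positive control wells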
# * hit, by the source's call; . = no result shown; ! = not active in a repeat.
SMILES,RAD54 inh,rRNA inh HTS,MLL AF4-AF9 inh,RAD52 inh,E-sel inducer,INS-1E GSIS act
CC1CN(S(=O)(=O)c2ccc(C(=O)O)cc2)CC(C)O1 (stereo unspecified),.,11,-8,-7,0,9
Cc1ccc(NC(=O)c2ccc(=O)[nH]n2)cc1S(=O)(=O)Nc1ccccc1Cl,8,.,1,-9,.,2
O=C(Nc1ccccn1)c1ccc(Cl)c(S(=O)(=O)N2CCc3ccccc32)c1,2,-28*,-2,-17,.,-17
Cc1ccc(-n2c(O)c(C=Nc3ccccc3-c3n[nH]c(=S)[nH]c3=O)c3ccccc3c2=O)cc1C,.,-38*,6,-15,.,0
N#Cc1cccc(-c2ccc([C@@H]3[C@@H]4CN(S(=O)(=O)c5ccc(-c6ccccc6)cc5)C[C@H]3N4)cc2)c1,.,2,-1,-7,0,556*
COc1cc(NC(=O)CSCc2ccc(Cl)cc2Cl)c(C(=O)O)cc1OC,0,-20*,-5,-18,.,.
COc1cc2[nH]c3c(N4CCN(c5ccc(Cl)cc5)CC4)ncnc3c2cc1OC,6,.,.,.,.,15
C=C1C(=O)O[C@H]2C[C@]3(C)C([C@@H](OC(=O)/C(C)=C/C)[C@H]12)[C@](C)(O)CC[C@H]3O (stereo partly specified),0,18,-5,-9,.,12
COc1ccc(NC(=O)N(C)C[C@@H]2Oc3ccc(NC(=O)Cc4ccccc4)cc3CC(=O)N([C@@H](C)CO)C[C@@H]2C)cc1,6,-1,-5,1,-6,3
Nc1nn(-c2ccccc2)c(N)c1N=Nc1cccc(F)c1,5,-36*,15,-8,2,7
O=C1C(NS(=O)(=O)c2ccc(Br)cc2)=C(N2CCCCC2)C(=O)c2ccccc21,-2,-11,38*,-5,3,26
CO[C@@H]1CN(C)C(=O)c2cc(NC(=O)C3CCCCC3)ccc2OC[C@H](C)N(Cc2nccs2)C[C@@H]1C,-1,-7,-2,3,0,-18
O=[N+]([O-])c1ccccc1/C=N/Nc1nc(N2CCCC2)nc(N2CCCC2)n1,7,-12*,1,10,.,8
COc1ccc(-n2c(SCC(=O)Nc3ccc(C(=O)O)cc3)nnc2-c2cccs2)cc1,8,.,.,.,.,.
CO[C@@H]1CN(C)C(=O)c2cc(NC(C)=O)ccc2OC[C@H](C)N(Cc2ccccc2C(=O)O)C[C@H]1C,-6,0,-3,3,0,7
O=C(OCc1cccc(F)c1)c1ccc2c(=O)n3c(nc2c1)CCC3,.,-24*,-14,-12,.,-10
C=CCN1C(=O)[C@]2(O[C@H](CCn3cc([C@H](O)c4ccccc4)nn3)[C@@H]([Si](C)(C)c3ccc(OC)cc3)[C@@H]2C)c2cc(N3CCC3=O)ccc21,2,.,2,11,.,.
COc1ccc2[nH]c(=O)c(CN(c3ccccc3)S(=O)(=O)c3ccccc3)cc2c1,-15,11,-1,-26,86*,20
C[C@H](CO)N1C[C@H](C)[C@@H](CN(C)C(=O)c2ccccc2)OCCCC[C@H](C)Oc2ccc(NS(C)(=O)=O)cc2C1=O,6,-3,1,-9,0,16
COc1ccccc1CNC(=O)C[C@H]1CC[C@H]2[C@@H](COC[C@H](O)CN2C(=O)Nc2ccccc2)O1,3,-14,-1,-22,0,-10
O=C1c2cccc3cccc(c23)C(=O)N1CC1CCN(CC(O)COc2ccc3ccccc3c2)CC1 (stereo unspecified),30,-51,0,18,0,-21
CCCC(=O)N1CCN(c2ccc(NC(=S)NC(=O)c3cccc(C)c3)cc2)CC1,0,-20*,4,-31,.,-17
CCCc1cc(C(=O)N2CCCC(C(=O)c3cccc4ccccc34)C2)n(C)n1 (stereo unspecified),.,-9,6,-5,.,-54
Cc1ncsc1CCOC(=O)c1cccc([N+](=O)[O-])c1,-2,5,7,-5,.,42*!
COc1cccc(NC(=O)CN(C)C(=O)Cn2[nH]c(=O)c3ccccc3c2=O)c1,6,-8,0,-8,0,41*
SMILES,RAD54 inh,rRNA inh HTS,MLL AF4-AF9 inh,RAD52 inh,E-sel inducer,INS-1E GSIS act
C[C@@H]1CCCCO[C@H](CN(C)C)[C@H](C)CN([C@H](C)CO)C(=O)c2cc(NC(=O)c3ccccc3)ccc2O1,5,4,6,-5,0,23
COc1cc2cnc(Cl)nc2cc1OC,-2,.,.,.,0,61*
Cc1ccc(Cn2nnc3c(=O)n(CC(=O)N4CCN(c5ccccc5)CC4)cnc32)cc1,-5,-25*,1,-5,.,-12
CC1CCN(CC(O)COC2CC(C)CCC2C(C)C)CC1 (stereo unspecified),.,-11,1,-5,.,-2
CCOC(=O)c1sc(CS(=O)(=O)c2ccc(Cl)cc2)nc1C,.,10,4,-10,.,.
C[C@H](CO)N1C[C@H](C)[C@@H](CN(C)C(=O)c2cccnc2)Oc2ncc(C#CCN(C)C)cc2C1=O,-10,1,-6,-9,0,3
CCOC(=O)Cn1cc(/C=C(\C#N)C(=O)N2CCOCC2)c2ccccc21,.,-6,0,2,-2,.
C[C@H](CO)N1C[C@H](C)[C@H](CN(C)S(=O)(=O)c2ccc(Cl)cc2)Oc2ccc(NS(=O)(=O)c3ccc(F)cc3)cc2CC1=O,-26,2,.,.,92*,6
N#Cc1cc2ccc(N3CCOCC3)cc2cc1C#N,4,-34*,4,-15,.,-53
OCC1CCCN(C(=S)Nc2ccc(Nc3ccccc3)cc2)C1 (stereo unspecified),-10,-27*,10,-4,.,-11
COc1cccc(N2CCN(C(=O)c3ccc(CS(=O)Cc4ccccc4Cl)o3)CC2)c1 (stereo unspecified),0,-31*,8,1,0,-25
C/C=C/c1ccc2c(c1)O[C@@H](CN(C)Cc1ccncc1)[C@@H](C)CN([C@H](C)CO)S2(=O)=O,-4,-9,-5,6,0,-6
CN(C)S(=O)(=O)c1ccc(-c2csc(N/N=C/c3ccco3)n2)cc1,.,-20*,-2,-8,.,.
O=C(Cc1ccc(NC(=O)C2CCCN(C(=O)CCc3ccccc3)C2)cc1)Nc1cccc(C(=O)N2CCCC2)c1 (stereo unspecified),12,-15*,-3,-74,1,-16
CN(C)C(=O)C[C@H]1C=C[C@H](NC(=O)NC2CCCC2)[C@@H](CO)O1,9,0,-2,1,0,11
COCC(=O)Nc1ccc2c(c1)C(=O)N(C)[C@H]1CC[C@@H](CC(=O)NC3CCCC3)O[C@@H]1CO2,-2,1,.,.,0,10
O=C(O)c1ccc(/C=N/Nc2cccc(C(F)(F)F)c2)cc1,-13,-41*,1,-5,6,-19
CCN(CC)c1ccc(CNc2ccc(Br)cn2)cc1,-5,.,.,.,.,.
CCOC(=O)C1=CNS(=O)(=O)NC1CCc1ccccc1 (stereo unspecified),2,-22*,0,-3,.,-14
C[C@H]1CN([C@@H](C)CO)S(=O)(=O)c2ccc(C3=CCCC3)cc2O[C@H]1CN(C)Cc1ccncc1,-11,-6,-1,-14,0,-18
